# Experiments:
# [1] = biological target: T1, Sigma non-opioid intracellular receptor 1 (Homo sapiens, UniProt Q99720); assay: Displacement of [3H] Pentazocine from sigma 1 receptor in HEK293 cell membrane; assay type: cell membranes
# D(4) dopamine receptor = biological target: T2, D(4) dopamine receptor (Homo sapiens, UniProt P21917); assay: Displacement of [3H]N-methylspiperone from D4 receptor in HEK293 cell membrane; assay type: cell membranes
# T2 sequence (P21917 whole entry): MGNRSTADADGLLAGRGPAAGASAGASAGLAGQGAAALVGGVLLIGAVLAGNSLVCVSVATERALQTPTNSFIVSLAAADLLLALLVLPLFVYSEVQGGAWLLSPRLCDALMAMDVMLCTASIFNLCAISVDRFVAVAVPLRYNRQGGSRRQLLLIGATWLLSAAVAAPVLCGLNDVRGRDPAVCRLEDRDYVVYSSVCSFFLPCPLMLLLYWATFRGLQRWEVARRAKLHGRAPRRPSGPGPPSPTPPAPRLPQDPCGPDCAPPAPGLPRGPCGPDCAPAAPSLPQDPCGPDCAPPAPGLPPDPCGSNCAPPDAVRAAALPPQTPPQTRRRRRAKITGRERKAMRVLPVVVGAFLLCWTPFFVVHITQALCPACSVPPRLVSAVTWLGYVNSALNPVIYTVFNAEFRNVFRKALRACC
# [2] = biological target: T3, D(4) dopamine receptor (Homo sapiens) (UniProt P21917); assay: Displacement of [3H]N-methylspiperone from D4 receptor in HEK293 cell membrane assessed as inhibition constant at 10 uM relative to control; assay type: cell membranes; parameters: scale not given: the % may be the effect or the level left
# T3 sequence (whole entry): T2 sequence (P21917 whole entry)
# [3] = Plasma protein binding in mouse assessed as unbound fraction; assay type: ADME
# In short: (§1)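 Plasma protein binding by equilibrium dialysis in human or mouse plasma, reported as fraction unbound (fu).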
# [4] = Plasma protein binding in human assessed as unbound fraction; assay type: ADME, cell-free; in short: as §1
# [5] = biological target: T1, Sigma non-opioid intracellular receptor 1; assay: Displacement of [3H] Pentazocine from sigma 1 receptor in HEK293 cell membrane assessed as inhibition constant relative to control; assay type: cell membranes; parameters: scale not given: the % may be the effect or the level left
# In short: (§2)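 Competitive radioligand binding in membranes harvested from HEK293 cells, with one radioligand per target: [3H]N-methylspiperone for D2, D3 and D4; [3H]SCH23390 for D1 and D5; [3H]pentazocine for σ1; [3H]DTG for σ2. Ki derived from inhibition of binding, each run in triplicate.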
# [6] = Intrinsic clearance in human liver microsomes; assay type: ADME, Microsome; conditions: read-out: CLH
# In short: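 Intrinsic clearance measured in human liver microsomes. Hepatic clearance predicted from it with the well-stirred organ model, binding terms excluded.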
# [7] = biological target: Sigma intracellular receptor 2 (Homo sapiens, UniProt Q5BJF2); assay: Displacement of [3H]DTG from sigma-2 receptor in HEK293 cell membrane assessed as inhibition constant; assay type: cell membranes; in short: as §2
# D(1A) dopamine receptor = D(1A) dopamine receptor (Homo sapiens, UniProt P21728); assay: Displacement of [3H]SCH23390 from D1 receptor in HEK293 cell membrane assessed as inhibition constant; assay type: cell membranes; in short: as §2
# [8] = Cmax in mouse plasma at 5 mg/kg, ip measured after 24 hrs; assay type: ADME, organism-based; parameters: dose 5 mg/kg, time 24 hrs, route ip; conditions: in vivo
# In short: (§3)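 Discrete mouse study, single intraperitoneal dose of 5 mg/kg in 10% DMSO/10% Cremophor EL/30% PEG400/50% water. Plasma and brain concentrations followed over 24 h. Parameters estimated by non-compartmental analysis.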
# [9] = Half life in mouse plasma at 5 mg/kg, ip measured after 24 hrs; assay type: ADME, organism-based; conditions: in vivo; in short: as §3
# [10] = Ratio of free drug concentration in mouse brain to plasma at 5 mg/kg, ip measured after 5 hrs; assay type: ADME, organism-based; conditions: read-out: K(p,uu,brain)
# In short: (§4)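 Mice received 5 mg/kg IP in 10% DMSO/10% Cremophor EL/30% PEG400/50% water. Kp,uu is free brain over free plasma concentration at 1 h and 5 h. Free levels are corrected with unbound fractions measured in mouse plasma protein binding and in mouse brain homogenate binding.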
# [11] = Tmax in mouse plasma at 5 mg/kg, ip measured after 24 hrs; assay type: ADME, organism-based; conditions: in vivo; in short: as §3
# [12] = Cmax in mouse brain at 5 mg/kg, ip measured after 24 hrs; assay type: ADME, organism-based; parameters: time 24 hrs, dose 5 mg/kg, route ip; in short: as §3
# [13] = Tmax in mouse brain at 5 mg/kg, ip measured after 24 hrs; assay type: ADME, organism-based; conditions: in vivo; in short: as §3
# [14] = biological target: T1, Sigma non-opioid intracellular receptor 1; assay: Binding affinity to sigma 1 receptor in human Jurkat cells; assay type: cell-based
# [15] = Half life in mouse brain at 5 mg/kg, ip measured after 24 hrs; assay type: ADME, organism-based; conditions: in vivo; in short: as §3
# [16] = Ratio of total drug concentration in mouse brain to plasma at 5 mg/kg, ip measured after 1 hr; assay type: ADME, organism-based
# In short: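 Mice received 5 mg/kg IP in 10% DMSO/10% Cremophor EL/30% PEG400/50% water. Kp is total brain concentration divided by total plasma concentration, taken at 1 h and 5 h post-dose.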
# [17] = AUC(infinity) in mouse plasma at 5 mg/kg, ip measured after 24 hrs; assay type: ADME, organism-based; parameters: dose 5 mg/kg, time 24 hrs, route ip; conditions: in vivo; in short: as §3
# [18] = Ratio of free drug concentration in mouse brain to plasma at 5 mg/kg, ip measured after 1 hr; assay type: ADME, organism-based; in short: as §4
# [19] = Mean residence time in mouse plasma at 5 mg/kg, ip measured after 24 hrs; assay type: ADME, organism-based; conditions: in vivo; in short: as §3
# [20] = AUC(infinity) in mouse brain at 5 mg/kg, ip measured after 24 hrs; assay type: ADME, organism-based; parameters: dose 5 mg/kg, time 24 hrs, route ip; in short: as §3
# [21] = Mean residence time in mouse brain at 5 mg/kg, ip measured after 24 hrs; assay type: ADME, organism-based; conditions: in vivo; in short: as §3
# D(1B) dopamine receptor = D(1B) dopamine receptor (Homo sapiens, UniProt P21918); assay: Displacement of [3H]SCH23390 from D5 receptor in HEK293 cell membrane assessed as inhibition constant; assay type: cell membranes; in short: as §2
# D(2) dopamine receptor = D(2) dopamine receptor (Homo sapiens, UniProt P14416); assay: Displacement of [3H]N-methylspiperone from D2 receptor in HEK293 cell membrane assessed as inhibition constant; assay type: cell membranes; in short: as §2
# D(3) dopamine receptor = D(3) dopamine receptor (Homo sapiens, UniProt P35462); assay: Displacement of [3H]N-methylspiperone from D3 receptor in HEK293 cell membrane assessed as inhibition constant; assay type: cell membranes; in short: as §2
# D(3) dopamine receptor, sequence (P35462 whole entry): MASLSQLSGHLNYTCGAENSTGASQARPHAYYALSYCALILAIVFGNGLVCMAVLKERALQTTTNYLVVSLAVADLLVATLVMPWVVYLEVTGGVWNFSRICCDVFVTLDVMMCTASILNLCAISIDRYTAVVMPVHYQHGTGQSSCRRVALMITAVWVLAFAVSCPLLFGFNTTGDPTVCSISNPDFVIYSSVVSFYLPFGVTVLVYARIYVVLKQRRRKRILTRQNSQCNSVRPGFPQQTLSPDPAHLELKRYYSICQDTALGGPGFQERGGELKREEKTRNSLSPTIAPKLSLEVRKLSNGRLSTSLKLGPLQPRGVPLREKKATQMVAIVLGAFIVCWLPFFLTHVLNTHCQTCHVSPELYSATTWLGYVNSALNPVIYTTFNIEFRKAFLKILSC
# T1 sequence (Q99720 whole entry): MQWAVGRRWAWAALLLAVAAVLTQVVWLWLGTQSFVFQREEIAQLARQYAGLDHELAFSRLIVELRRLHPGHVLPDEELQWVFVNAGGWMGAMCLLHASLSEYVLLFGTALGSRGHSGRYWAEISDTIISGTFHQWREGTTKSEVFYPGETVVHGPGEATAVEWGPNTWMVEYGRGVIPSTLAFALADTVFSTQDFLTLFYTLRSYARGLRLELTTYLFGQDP
# Sigma intracellular receptor 2, sequence (Q5BJF2 whole entry): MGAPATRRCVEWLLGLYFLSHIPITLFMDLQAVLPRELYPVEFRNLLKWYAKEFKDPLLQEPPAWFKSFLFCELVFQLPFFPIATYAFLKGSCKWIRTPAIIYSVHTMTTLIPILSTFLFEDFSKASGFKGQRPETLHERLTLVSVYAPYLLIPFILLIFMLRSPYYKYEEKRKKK
# D(1B) dopamine receptor, sequence (P21918 whole entry): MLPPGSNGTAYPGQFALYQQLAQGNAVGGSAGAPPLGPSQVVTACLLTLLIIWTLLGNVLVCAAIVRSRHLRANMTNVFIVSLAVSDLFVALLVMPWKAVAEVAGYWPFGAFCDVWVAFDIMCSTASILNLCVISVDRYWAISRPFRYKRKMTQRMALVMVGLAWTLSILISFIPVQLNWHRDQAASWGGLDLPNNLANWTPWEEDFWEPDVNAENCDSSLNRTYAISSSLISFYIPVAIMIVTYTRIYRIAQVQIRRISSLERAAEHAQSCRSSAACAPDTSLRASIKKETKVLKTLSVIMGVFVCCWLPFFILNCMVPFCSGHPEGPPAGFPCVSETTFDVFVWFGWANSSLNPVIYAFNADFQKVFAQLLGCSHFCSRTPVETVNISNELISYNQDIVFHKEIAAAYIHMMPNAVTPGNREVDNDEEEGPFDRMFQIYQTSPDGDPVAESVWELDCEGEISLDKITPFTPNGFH
# D(1A) dopamine receptor, sequence (P21728 whole entry): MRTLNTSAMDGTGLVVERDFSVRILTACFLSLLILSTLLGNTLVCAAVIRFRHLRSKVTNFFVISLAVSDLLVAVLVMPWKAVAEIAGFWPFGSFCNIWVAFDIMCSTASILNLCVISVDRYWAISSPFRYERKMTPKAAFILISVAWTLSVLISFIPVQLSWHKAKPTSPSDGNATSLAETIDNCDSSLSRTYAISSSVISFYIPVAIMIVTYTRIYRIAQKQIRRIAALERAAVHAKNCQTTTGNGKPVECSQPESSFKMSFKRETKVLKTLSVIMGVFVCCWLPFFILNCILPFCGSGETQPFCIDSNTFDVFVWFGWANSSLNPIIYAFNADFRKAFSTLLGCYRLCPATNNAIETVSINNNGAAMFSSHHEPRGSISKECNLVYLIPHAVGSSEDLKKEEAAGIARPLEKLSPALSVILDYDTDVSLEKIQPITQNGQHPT
# D(2) dopamine receptor, sequence (P14416 whole entry): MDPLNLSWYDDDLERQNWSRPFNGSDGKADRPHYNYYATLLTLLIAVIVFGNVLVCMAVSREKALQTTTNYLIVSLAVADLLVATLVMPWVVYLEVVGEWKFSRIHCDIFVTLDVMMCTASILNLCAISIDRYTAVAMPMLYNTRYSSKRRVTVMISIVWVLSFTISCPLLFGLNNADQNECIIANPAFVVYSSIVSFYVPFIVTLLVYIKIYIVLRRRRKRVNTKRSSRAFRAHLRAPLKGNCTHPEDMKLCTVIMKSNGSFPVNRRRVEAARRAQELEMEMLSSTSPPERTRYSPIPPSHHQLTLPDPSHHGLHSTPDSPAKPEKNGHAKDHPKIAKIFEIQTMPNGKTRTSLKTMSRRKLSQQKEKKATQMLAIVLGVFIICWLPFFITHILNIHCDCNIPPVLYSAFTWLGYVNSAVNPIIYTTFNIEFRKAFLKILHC
smiles,measurement,setting,value
c1ccc(OC[C@@H]2CN(Cc3ccc4[nH]ccc4c3)CCO2)cc1,Ki,[1]; read-out: Ki,44 nM
same,Ki,D(4) dopamine receptor; read-out: Ki,3.3 nM
Cc1ccccc1CO[C@H]1CCCN(Cc2cn3ccccc3n2)C1,Ki,[1]; read-out: Ki,503 nM
same,Activity,[2],60%
Cn1cnc2cc(CN3CCC(OCc4ccc(Cl)c(F)c4)CC3)ccc21,Ki,[1]; read-out: Ki,31 nM
same,Fu,[3],75%
same,Fu,[4],13%
same,Activity,[2],48%
Cc1c(Cl)cccc1NC(=O)CN1CCC(OCc2ccc(Cl)c(F)c2)CC1,Ki,[1]; read-out: Ki,97 nM
Cc1c(Cl)cccc1NC(=O)CN1CCC2(CCCN(Cc3ccc(F)c(F)c3)C2)C1 (stereo unspecified),Ki,[1]; read-out: Ki,19 nM
same,Activity,[2],23%
Cc1cccc(CO[C@H]2CCCN(Cc3ccc4c(cnn4C)c3)C2)n1,Ki,[1]; read-out: Ki,1280 nM
same,Activity,[2],23%
Fc1cccc(CO[C@H]2CCCN(Cc3cn4ccccc4n3)C2)c1,Ki,[1]; read-out: Ki,490 nM
same,Ki,D(4) dopamine receptor; read-out: Ki,1210 nM
Cc1csc(OC[C@@H]2CN(Cc3cn4ccccc4n3)CCO2)n1,Activity,[5],6%
same,Ki,D(4) dopamine receptor; read-out: Ki,1560 nM
Fc1cc(COC2CCN(Cc3cn4ccccc4n3)CC2)ccc1Cl,Ki,[1]; read-out: Ki,2.3 nM
FC(F)(F)Oc1cccc(CO[C@H]2CCCN(Cc3cn4ccccc4n3)C2)c1,Ki,[1]; read-out: Ki,35 nM
Fc1ccc(COC2CCN(Cc3cc4ccc(Cl)cc4[nH]3)CC2)cc1F,Ki,[1]; read-out: Ki,8.1 nM
same,Fu,[4],< 0.3%
FC(F)(F)c1cccc(COC2CCN(Cc3cn4ccccc4n3)CC2)c1,Ki,[1]; read-out: Ki,3.5 nM
same,Fu,[3],8.8%
same,Fu,[4],2.2%
same,Ki,D(4) dopamine receptor; read-out: Ki,175 nM
COc1ccc(CN2CCC[C@H](OCc3cccc(F)c3)C2)cc1F,Ki,[1]; read-out: Ki,4.3 nM
Fc1cc(COC2CCN(Cc3ccc4[nH]ncc4c3)CC2)ccc1Cl,Ki,[1]; read-out: Ki,0.7 nM
same,Fu,[3],6.5%
same,Fu,[4],7%
same,CLint scaled,[6],26.3 mL/min/kg
Cc1cccc(CO[C@H]2CCCN(Cc3cc4ccc(Cl)cc4[nH]3)C2)n1,Ki,[1]; read-out: Ki,52 nM
Cc1csc(OC[C@@H]2CN(Cc3cc4ccc(Cl)cc4[nH]3)CCO2)n1,Ki,[1]; read-out: Ki,388 nM
same,Ki,D(4) dopamine receptor; read-out: Ki,169 nM
Fc1ccc(CN2CCCC23CCN(Cc2cn4ccccc4n2)C3)cc1F (stereo unspecified),Ki,[1]; read-out: Ki,3.6 nM
same,Fu,[3],30.2%
same,Fu,[4],2.7%
same,Ki,[7],23 nM
same,Activity,[2],-0.7%
same,Ki,D(1A) dopamine receptor,> 10 µM
Cn1ncc2cc(CN3CCO[C@H](COc4ccc(F)c(F)c4)C3)ccc21,Ki,[1]; read-out: Ki,23 nM
same,Ki,D(4) dopamine receptor; read-out: Ki,28 nM
Cc1c(Cl)cccc1NC(=O)CN1CCC2(CCCN2Cc2ccc(F)c(F)c2)C1 (stereo unspecified),Ki,[1]; read-out: Ki,14 nM
same,Ki,[7],43 nM
same,Ki,D(4) dopamine receptor; read-out: Ki,1700 nM
same,Ki,D(1A) dopamine receptor,> 10 µM
FC(F)(F)c1cccc(COC2CCN(Cc3cc4ccc(Cl)cc4[nH]3)CC2)c1,Ki,[1]; read-out: Ki,14 nM
same,Ki,D(4) dopamine receptor; read-out: pKi (converted),209 nM
Fc1ccc(COC2CCN(Cc3ccc4[nH]cnc4c3)CC2)cc1F,Cmax,[8],527 ng/mL
same,Ki,[1]; read-out: Ki,8.3 nM
same,t1/2,[9],2.14 h
same,Kp uu at 5 h,[10],6.44
same,Ki,[7],166 nM
same,Tmax,[11],16.8 min
same,Cmax,[12],860 ng/mL
same,Tmax,[13],33.6 min
same,Ki,[14],12 nM
same,t1/2,[15],9.11 h
same,Kp,[16],2.78
same,AUC,[17],952 ng·h/mL
same,"K(p,uu,brain)",[18],1.59
same,Ki,D(1A) dopamine receptor,> 10 µM
same,MRT,[19],2.12 h
same,AUC(0-inf),[20],4560 ng·h/mL
same,MRT,[21],8.43 h
same,Ki,D(1B) dopamine receptor,> 10 µM
FC(F)(F)c1cccc(COC2CCN(Cc3ccc4[nH]cnc4c3)CC2)c1,Ki,[7],73 nM
same,Ki,D(1A) dopamine receptor,> 10 µM
same,Ki,D(1B) dopamine receptor,> 10 µM
Fc1ccc(CN2CCCC3(CCN(Cc4cc5ccc(Cl)cc5[nH]4)C3)C2)cc1F (stereo unspecified),Ki,[1]; read-out: Ki,7.1 nM
same,Ki,D(2) dopamine receptor,> 10 µM
same,Ki,[7],30 nM
same,Ki,D(3) dopamine receptor,345 nM
same,Activity,[2],39%
same,Ki,D(1A) dopamine receptor,1.53 µM
same,Ki,D(1B) dopamine receptor,> 10 µM
Fc1ccc(COC2CCN(Cc3ncc4ccccn34)CC2)cc1F,Ki,[1]; read-out: Ki,143 nM
COc1ccc(CN2CCC[C@H](OCc3ccc(C)cc3)C2)cc1F,Ki,[1]; read-out: Ki,5.5 nM
same,Fu,[3],2.5%
same,Fu,[4],1.3%
Fc1ccc(CN2CCCC23CCN(Cc2cc4ccc(Cl)cc4[nH]2)C3)cc1F (stereo unspecified),Ki,[1]; read-out: Ki,5.5 nM
same,Ki,[1]; read-out: pKi (converted),5.37 nM
same,Ki,D(2) dopamine receptor,> 10 µM
same,Ki,[7],23 nM
same,Ki,D(3) dopamine receptor,118 nM
same,Ki,D(4) dopamine receptor; read-out: Ki,268 nM
same,Ki,D(1A) dopamine receptor,2.37 µM
same,Ki,D(1B) dopamine receptor,> 10 µM
Cc1cccc(CO[C@H]2CCCN(Cc3cn4ccccc4n3)C2)n1,Activity,[5],39%
same,Activity,[2],23%
COc1ccc(CN2CCO[C@H](COc3ccccc3)C2)cc1F,Ki,[1]; read-out: Ki,41 nM
same,Ki,D(4) dopamine receptor; read-out: Ki,5 nM
Cc1cc(NC(=O)CN2CCC3(CCCN3Cc3ccc(F)c(F)c3)C2)ccc1F (stereo unspecified),Ki,[1]; read-out: Ki,16 nM
same,Ki,[7],47 nM
same,Ki,D(3) dopamine receptor,512 nM
same,Activity,[2],14%
same,Ki,D(1A) dopamine receptor,> 10 µM
same,Ki,D(1B) dopamine receptor,> 10 µM
Cc1ccccc1CO[C@H]1CCCN(Cc2ccc3c(cnn3C)c2)C1,Ki,[1]; read-out: Ki,37 nM
same,Fu,[3],8.8%
same,Fu,[4],4.3%
same,Ki,[7],239 nM
same,Activity,[2],65%
same,Ki,D(1A) dopamine receptor,> 10 µM
Cn1cnc2cc(CN3CCC(OCc4cccc(C(F)(F)F)c4)CC3)ccc21,Ki,[1]; read-out: Ki,12 nM
Fc1ccc2c(CN3CCC(F)(F)[C@H](CCc4ccccc4)C3)c[nH]c2c1,Ki,[1]; read-out: Ki,52 nM
same,Ki,D(4) dopamine receptor; read-out: Ki,3.5 nM
